procasp7 counter: procaspase-7 activators, primary screen, counter-screen for procaspase-3 activator project, biochemical, absorbance, HTS, human. Caspase-7 (Homo sapiens), P55210. recombinant procaspase-7, Ac-DEVD-pNA absorbance 405 nm; D23A/D198A/D206A triple mutant, cannot self-cleave; scale: DMSO 0, 5 µM enzyme 100. activation, % at 8.5 µM. 330,000 compounds, 0.093% hits. AID 463210, 2010;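 active = percent activation above the screen-wide mean plus 3 SD, cut at about 25% in these data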
Target sequence (P55210 whole entry D23A/D198A/D206A): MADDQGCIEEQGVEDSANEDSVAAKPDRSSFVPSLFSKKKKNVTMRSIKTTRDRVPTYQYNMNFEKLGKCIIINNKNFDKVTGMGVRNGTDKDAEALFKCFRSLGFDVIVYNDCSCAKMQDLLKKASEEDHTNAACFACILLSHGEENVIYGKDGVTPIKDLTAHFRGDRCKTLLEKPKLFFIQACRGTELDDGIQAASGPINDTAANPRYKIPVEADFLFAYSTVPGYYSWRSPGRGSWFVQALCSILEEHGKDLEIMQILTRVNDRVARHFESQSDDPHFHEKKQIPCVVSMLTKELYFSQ
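signal = Epi-absorbance of released pNA at 405 nm, two timepoints | assay system = Uncleavable procaspase-7 mutant enzyme | reagent = Ac-DEVD-pNA substrate, 400 µM as added | times = 1 h enzyme–compound preincubation and 2 h substrate reaction, both 25 °C | benchmarks = low DMSO alone, high DMSO plus 5 µM PC-7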
aDG glyco up: activators of alpha-DG glycosylation, primary screen, uHTS, Pro5-aDG cells, AlphaScreen. alpha-DG glycosylation AlphaScreen (IIH6); 0% Pro5, 100% B10-LARGE cell signal. activation, % at 10 µM. 360,000 compounds, 0.22% hits. AID 624168, 2012;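 active = activation of at least 8% versus controls, or a plate z-score of at least 8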;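 also: Pro5 are CHO cells carrying HIG-tagged alpha-DG that lacks glycosylation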
proCasp3 act: activators of human procaspase-3 D3A mutant, primary screen, biochemical, absorbance, PC-3 D3A mutant, single concentration; activation, % at 8.5 µM; recombinant procaspase-3 D3A, Ac-DEVD-pNA absorbance 405 nm; Caspase-3 (Homo sapiens), P42574; 330,000 compounds, 0.11% hits;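 active = activation above the mean of all tested compounds plus 3 SD, cut at about 21% in these data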
Target sequence (P42574 whole entry D9A/D28A/D175A): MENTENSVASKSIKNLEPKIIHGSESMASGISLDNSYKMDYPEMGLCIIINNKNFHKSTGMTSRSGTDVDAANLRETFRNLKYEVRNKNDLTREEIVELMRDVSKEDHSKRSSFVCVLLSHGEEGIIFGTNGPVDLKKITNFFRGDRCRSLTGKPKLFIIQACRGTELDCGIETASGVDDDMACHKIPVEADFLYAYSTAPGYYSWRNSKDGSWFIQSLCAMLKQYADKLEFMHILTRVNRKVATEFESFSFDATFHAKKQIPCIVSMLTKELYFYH
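assay system = Procaspase-3 D3A mutant | signal = absorbance at 405 nm, 0 and 120 min | times = 1 h preincubation plus 2 h reaction at 25 °C | repeats = single replicate | read-out = % activation between DMSO and enzyme-spiked controls | medium = Zinc-free HEPES saline buffer with Triton X-100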
MPTP block: mitochondrial permeability transition pore inhibitors, primary screen, biochemical, isolated mouse mitochondria, absorbance; inhibition, % at 10 µM; AID 602449, 2012; Ca2+ swelling absorbance, 30 min; 360,000 compounds, 1.4% hits;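 active = inhibition of 50% or more, scaled per plate between neutral and stimulator controls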
NR3A LBD binder: binders of NR3A ligand-binding domain, primary screen, biophysical, differential scanning fluorimetry, uHTS; Glutamate receptor ionotropic, NMDA 3A (GRIN3A) ligand-binding domain; NR3A LBD differential scanning fluorimetry, Tm shift; 0% = protein alone, 100% = glycine-bound protein; Tm shift relative to glycine control, % at 25 µM; 340,000 compounds, 2.5% hits; AID 1259313, 2017;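 active = melting temperature shift of at least 10% of the positive control shift, at one fixed dose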
Of the large screens only hits and unclear results are named; the others gave an inactive call. Only some compounds are listed: those with a hit (about 3.7% of all), similar ones and a draw of the others.

CCN(CC)CCN1C(=O)C(O)=C(C(C)=O)C1c1ccc(OC)c(OC)c1 (configuration not stated)	NR3A LBD binder 11
CC(=O)c1ccc(N2CCC(c3cc(-c4ccc(Cl)cc4)n[nH]3)CC2)c([N+](=O)[O-])c1	NR3A LBD binder 14
Cc1ccc(C(=O)Nc2cccc(NC(=O)c3ccc(C)c([N+](=O)[O-])c3)n2)cc1[N+](=O)[O-]	NR3A LBD binder 14
Cc1ccc(NC(=O)c2ccc(NS(=O)(=O)c3cccc4cccnc34)cc2)cc1	NR3A LBD binder 27.9
CC1(C(=O)NS(=O)(=O)c2cccc(F)c2)CCN1C(=O)Cc1ccccc1 (configuration not stated)	none (no result: procasp7 counter, proCasp3 act, NR3A LBD binder)
CC1CC(C#N)N(N(C)C)C1=C(C#N)C#N (configuration not stated)	NR3A LBD binder 17
COC(=O)c1ccccc1NC(=O)CNc1ccc(F)c(S(=O)(=O)N2CCOCC2)c1	none
CCOC(=O)[C@]12CCCC=C1N(Cc1ccc3c(c1)OCO3)C(=O)[C@H](CC(=O)N1CCC(c3ccccc3)CC1)C2	none (no result: procasp7 counter, proCasp3 act, NR3A LBD binder)
C=CCNCCCOc1ccc(Cl)cc1C(C)(C)C	none
O=C(O)c1cc(O)c2c(c1)[C@H]([C@H]1c3cc(C(=O)O)cc(O)c3C(=O)c3c(O[C@@H]4O[C@H](CO)[C@@H](O)[C@H](O)[C@H]4O)cccc31)c1cccc(OC3O[C@H](CO)[C@@H](O)[C@H](O)[C@H]3O)c1C2=O (some centres not stated)	NR3A LBD binder 26
Cc1c([N+](=O)[O-])cc(C(=O)Nc2ccc(NC(=O)c3ccco3)cc2)cc1[N+](=O)[O-]	NR3A LBD binder 25
COc1ccc(C(=O)N/N=C/c2ccc(OC)c(OS(=O)(=O)c3ccccc3)c2)cc1	NR3A LBD binder 13
COc1cccc(CN2CCN(Cc3ccc(OC)c(OC)c3)CC2CCO)c1 (configuration not stated)	none
Cc1ccc(C(=O)NC(=S)Nc2ccc(NC(=O)c3cccs3)cc2)cc1[N+](=O)[O-]	NR3A LBD binder 31
O=[N+]([O-])c1cccc(N/N=C/c2cccc3ccccc23)c1	NR3A LBD binder 24.5
O=C(Nc1ccc2c(c1)OCCO2)C1c2ccccc2OCC(=O)N1CCc1c[nH]c2ccccc12 (configuration not stated)	none (no result: procasp7 counter, proCasp3 act, NR3A LBD binder)
COc1ccc(S(=O)(=O)N(C)C[C@H]2Oc3ccc(NC(=O)c4ccncc4)cc3C(=O)N([C@H](C)CO)C[C@@H]2C)cc1	none
Cc1ccccc1NCC(=O)N/N=C\C=C\c1cccc([N+](=O)[O-])c1	NR3A LBD binder 15
N#Cc1ccccc1N/C=C/C(=O)c1ccc(Cl)cc1	NR3A LBD binder 35.8
CC(=O)C1=CCC(c2cccc(Cl)c2)N(S(=O)(=O)c2ccc(C)cc2)C1 (configuration not stated)	none (no result: procasp7 counter, proCasp3 act, NR3A LBD binder)
CC(=O)Nc1c(Cl)cc(Cl)c2c1Cc1cc(Cl)ccc1-2	none (no result: procasp7 counter, proCasp3 act)
Cc1cc(C2=CC(=O)C[C@H](c3ccc(F)cc3)C2)ccc1F	none (no result: procasp7 counter, proCasp3 act, NR3A LBD binder)
O=C1NC(Cc2ccc(O)cc2)c2nc3ccc(F)cc3c(=O)n2-c2ncccc21 (configuration not stated)	none (no result: procasp7 counter, proCasp3 act, NR3A LBD binder)
COc1cccc(OC)c1OCCCOc1ccc(C)cc1Br	NR3A LBD binder 10
O=C(N/N=C/c1ccccc1F)C(=O)N1CCCCCC1	none
O=C(NNC(=O)c1ccc(Cl)cc1Cl)Nc1ccccc1	none
O=C(O)c1ccccc1C(=O)Nc1ccc(-n2ccc(C(F)(F)F)n2)cc1	none
Cc1nc2c(cnn2-c2ccccc2)c(=O)n1/N=C/c1ccccc1	none
CC(=O)Nc1ccc(NC(=O)/C=C/c2ccc(Cl)cc2)cc1	NR3A LBD binder 13
C=CCC1(CC=C)CCCN1C(=O)c1ccc2oc(CCCC)nc2c1	none (no result: procasp7 counter, proCasp3 act, NR3A LBD binder)
COc1ccc(NC(=O)CCC(=O)OCc2ccc([N+](=O)[O-])cc2)cc1	NR3A LBD binder 20
NC(=O)c1ccccc1NS(=O)(=O)c1cccs1	none
COc1ccc(-c2noc(CCC(=O)NCCN3CCN(c4ccccc4F)CC3)n2)cc1	none
CC(OC(=O)c1ccc(NC(=O)CC#N)cc1)C(=O)Nc1ccc(Oc2ccccc2)cc1 (configuration not stated)	none (no result: NR3A LBD binder)
COc1ccc(C(C)=O)cc1Cn1c(C)c(C(=O)NCc2cccc(C)c2)sc1=O	none (no result: procasp7 counter, proCasp3 act, NR3A LBD binder)
O=C(Cc1nc2ccccc2[nH]1)c1ccc(Cl)cc1	none
COc1ccc2c(c1)c(-c1csc(N)n1)c(C)n2C	none
COc1ccc(/C=C/c2ccc(=O)n(Cc3ccccc3)n2)cc1	NR3A LBD binder 15
COc1ccc2cc3cc(C(=O)NCCCN4CCc5ccccc5C4)sc3nc2c1	none
Cc1c(P(=S)(c2ccccc2)c2ccccc2)[n+]2ccccc2n1CCc1ccccc1	none (no result: procasp7 counter, proCasp3 act, NR3A LBD binder)
CCCCCc1ccnc(CC(=O)c2ccc(OC)cc2)c1	none (no result: procasp7 counter, proCasp3 act)
CCOc1ccc(N/C=C/C(=O)c2ccccc2)c([N+](=O)[O-])c1	NR3A LBD binder 18
O=c1cc(-c2ccc(O)c(-c3c(O)cc(O)c4c(=O)cc(-c5ccc(O)cc5)oc34)c2)oc2cc(O)cc(O)c12	NR3A LBD binder 18.1
O=C(NCCc1c[nH]c2ccccc12)c1ccc(-n2cnnn2)cc1	NR3A LBD binder 13
Cc1cc(C(=O)Nc2ccc(OCc3ccccc3)cc2)c(C)o1	NR3A LBD binder 19
CN(C)c1nc(Nc2ccc(F)cc2)nc(Oc2ccc(F)cc2)n1	none
O=C(C(=O)N1CCCN(Cc2ccc(F)cc2)CC1)c1ccccc1	none (no result: procasp7 counter, proCasp3 act, NR3A LBD binder)
CC1CCc2c(sc(NC(=O)COC(=O)c3ccc(NC(=O)CC#N)cc3)c2C#N)C1 (configuration not stated)	NR3A LBD binder 26
CCn1c2ccccc2c2cc(NC(=O)COC(=O)c3cc(S(N)(=O)=O)c(Cl)cc3Cl)ccc21	NR3A LBD binder 14
Cc1ccc(NC(=O)COC(=O)Cc2c[nH]c3ccccc23)cc1	none (no result: procasp7 counter, proCasp3 act, NR3A LBD binder)
C/C(=N/Nc1ccccc1[N+](=O)[O-])c1ccc([N+](=O)[O-])cc1	none
O=C(NN=Cc1ccc(Cl)cc1Cl)c1ccccc1	none (no result: procasp7 counter, proCasp3 act, NR3A LBD binder)
Cc1ccc(-c2n[nH]c(S(C)(=O)=O)c2C#N)cc1	NR3A LBD binder 23
COc1ccc(Nc2nc3cc(-c4ccccc4C)sc3c(=O)n2C)cc1OC	none (no result: procasp7 counter, proCasp3 act, NR3A LBD binder)
COc1ccccc1-c1nnc(SCC(=O)NCc2c(C)c(Cl)cc(C(C)C)c2O)o1	NR3A LBD binder 23
CC1CN(Cc2ccccc2)c2nc3c(c(=O)[nH]c(=O)n3C)n2C1 (configuration not stated)	NR3A LBD binder 29
Cn1c(=O)c2c(ncn2CC(=O)N2CCN(c3ccc([N+](=O)[O-])cc3)CC2)n(C)c1=O	NR3A LBD binder 18.0

Screens (PubChem BioAssay)
